Results pooled from the literature.
Protocols differ between the studies behind these lines.
Target: Serine/threonine-protein kinase DCLK3 (DCLK3, Homo sapiens, UniProt Q9C098)
Residues used in one study (Q9C098 1-648): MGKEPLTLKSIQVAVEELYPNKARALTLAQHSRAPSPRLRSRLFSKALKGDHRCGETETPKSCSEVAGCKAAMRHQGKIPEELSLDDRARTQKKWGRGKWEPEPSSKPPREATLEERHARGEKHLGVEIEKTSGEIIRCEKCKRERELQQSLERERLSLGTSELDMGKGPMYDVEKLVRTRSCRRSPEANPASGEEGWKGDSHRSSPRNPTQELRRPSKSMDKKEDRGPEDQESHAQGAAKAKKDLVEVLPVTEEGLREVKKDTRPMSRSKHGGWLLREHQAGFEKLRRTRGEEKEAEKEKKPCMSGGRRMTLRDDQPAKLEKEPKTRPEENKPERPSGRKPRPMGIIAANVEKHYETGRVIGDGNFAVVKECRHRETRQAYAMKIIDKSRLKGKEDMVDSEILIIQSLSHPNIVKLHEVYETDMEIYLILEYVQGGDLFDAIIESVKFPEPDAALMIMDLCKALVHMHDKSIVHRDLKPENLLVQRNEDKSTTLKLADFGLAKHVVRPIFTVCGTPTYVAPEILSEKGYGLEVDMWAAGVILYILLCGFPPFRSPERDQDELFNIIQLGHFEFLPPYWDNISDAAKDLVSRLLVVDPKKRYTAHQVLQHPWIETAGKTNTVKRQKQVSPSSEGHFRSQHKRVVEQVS

SMILES | read-out | action | method | tested at | endpoint | value
Nc1ncnc2occ(-c3ccc(NC(=O)Nc4cc(C(F)(F)F)ccc4F)cc3)c12 | cell-free assay | inhibitor |  | 20 µM | remaining signal | 24%
Cc1ccc(C(=O)Nc2ccc(CN3CCN(C)CC3)c(C(F)(F)F)c2)cc1C#Cc1cnc2cccnn12 | enzyme activity | inhibitor |  | 23.5 nM | remaining activity | 100%
Cc1ccc(NC(=O)c2ccc(C)c(C(F)(F)F)c2)cc1C#Cc1nn(C2CCC(O)CC2)c2ncnc(N)c12 (stereo not drawn) | cell-free assay |  |  | 10 µM | remaining signal | 101%
COc1ccc2c(O[C@@H]3C[C@H]4C(=O)N[C@]5(C(=O)O)CC5/C=C\CCCCC[C@H](NC(=O)OC5CCCC5)C(=O)N4C3)cc(-c3csc(NC(=O)C(C)C)n3)nc2c1C (stereo partly drawn) | cell-free assay |  | competition with immobilised ligand | 1 µM | remaining binding | 96%
COc1cc(Cl)c(C(=O)N[C@@H](CN[C@H]2CC[C@@H](N)CC2)Cc2ccc(C#N)cc2)cc1-c1ccc(CN[C@H](C)c2ccc(C)cc2)o1 | enzyme activity | inhibitor |  | 1 µM | remaining activity | 89%
Cc1cc(NC(=O)c2cccc3cc(-c4cccc5[nH]nc(N)c45)ccc23)ccc1F | enzyme activity | inhibitor |  | 0.1 µM | activity vs control | 110%
COc1cc(-c2cn(C3CCc4ccccc4N(CC(F)(F)F)C3=O)nn2)ccc1-n1ccc(C)n1 (stereo not drawn) | cell-free assay |  | competition with immobilised ligand | 1 µM | remaining binding | 100%
CN1CC(Oc2cnc(C#N)cc2-c2ccn3nc(NC(=O)C4CC4)cc3c2)C1 | enzyme activity | inhibitor |  | 1 µM | inhibition | -4%
Cc1cnc(NC2CCOCC2)nc1-n1cnc(C(=O)NC(CN)c2cc(F)cc(Cl)c2)c1 (stereo not drawn) | enzyme activity | inhibitor | radiometric | 1 µM | remaining activity | 56%
